Reference: ChEMBL document CHEMBL1136627, “Discovery of novel neuronal voltage-dependent calcium channel blockers based on emopamil left hand as a bioactive template” (Bioorg Med Chem Lett, 2003)

Tested on: Mus musculus
Test: Anti seizure activity was evaluated in the audiogenic seizure model using DBA/2 mice at 10 mg/kg (iv)
Assay type: functional
How it was run: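 DBA/2 mice given test compound iv at 10 mg/kg; 5 min later each mouse placed singly under a perspex dome and exposed to sound (100 dB, 11 kHz) continued for 60 s; scored for sound-induced tonic convulsion.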
`CC(C)C(C#N)(CCCN1CCN(CCOc2ccc(F)cc2)CC1)c1ccccc1` (stereo unspecified) showed a Protection of 100%.

Tested on: not listed separately
Test: Neuronal voltage-dependent calcium channel (VDCC) inhibitory activity determined in rat cortical synaptosomes
Assay type: subcellular, Brain
How it was run: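 Rat cortical synaptosomes depolarized with KCl; rise in intracellular Ca2+ measured fluorimetrically with Fura2; IC50 (µM) for inhibition of the KCl-elicited [Ca2+]i elevation; racemic test compounds.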
For `CC(C)C(C#N)(CCCN1CCN(CCCc2ccccc2)CC1)c1ccccc1` (stereo unspecified), the IC50 was 4.5 µM.
With `CC(C)C(C#N)(CCCN1CCN(CCOc2cccnc2)CC1)c1ccccc1` (stereo unspecified) the IC50 was > 16 µM.
Molecule `CC(C)C(C#N)(CCCN1CCN(CCOc2ccccc2C#N)CC1)c1ccccc1` (stereo unspecified) has an IC50 of 16 µM.
With `CC(C)C(C#N)(CCCN1CCN(c2ccccc2)CC1)c1ccccc1` (stereo unspecified) the IC50 was > 16 µM.
In the case of `CC(C)C(C#N)(CCCN1CCN(CCO)CC1)c1ccccc1` (stereo unspecified), the IC50 is reported as > 16 µM.
With `CC(C)C(C#N)(CCCN1CCN(Cc2ccccc2)CC1)c1ccccc1` (stereo unspecified) the IC50 was 12 µM.
For `CC(C)C(C#N)(CCCN1CCNCC1)c1ccccc1` (stereo unspecified), the IC50 was > 16 µM.
Molecule `CC(C)C(C#N)(CCCN1CCN(CCOc2ccc(F)cc2)CC1)c1ccccc1` (stereo unspecified) has an IC50 of 5.9 µM.
For `CC(C)C(C#N)(CCCN1CCN(CCOc2ccccn2)CC1)c1ccccc1` (stereo unspecified), the IC50 was > 16 µM.
Work on `CC(C)C(C#N)(CCCN1CCN(CCOc2ccc(N)cc2)CC1)c1ccccc1` (stereo unspecified) yielded an IC50 of 13 µM.
`CC(C)C(C#N)(CCCN1CCN(CCOc2ccc([N+](=O)[O-])cc2)CC1)c1ccccc1` (stereo unspecified) showed an IC50 of 7.5 µM.
With `C#CCCCCN1CCN(CCCC(C#N)(c2ccccc2)C(C)C)CC1` (stereo unspecified) the IC50 was > 16 µM.
With `CC(C)C(C#N)(CCCN1CCN(CCOc2ccc(N(C)C)cc2)CC1)c1ccccc1` (stereo unspecified) the IC50 was > 16 µM.
In the case of `CC(C)C(C#N)(CCCN1CCN(C)CC1)c1ccccc1` (stereo unspecified), the IC50 is reported as > 16 µM.
For `CC(C)C(C#N)(CCCN1CCN(CCOc2ccncc2)CC1)c1ccccc1` (stereo unspecified), the IC50 was > 16 µM.
`CC(C)C(C#N)(CCCN1CCN(CCOc2cccc(C#N)c2)CC1)c1ccccc1` (stereo unspecified) showed an IC50 of 7.7 µM.
With `CC(C)C(C#N)(CCCN1CCN(CCOc2ccc(F)c(F)c2)CC1)c1ccccc1` (stereo unspecified) the IC50 was 5.2 µM.
`CC(C)C(C#N)(CCCN1CCN(CCOc2ccccc2F)CC1)c1ccccc1` (stereo unspecified) gave an IC50 of 9.3 µM.
`CC(C)C(C#N)(CCCN1CCN(CCOc2ccc(Cl)cc2)CC1)c1ccccc1` (stereo unspecified) showed an IC50 of 3.4 µM.
For `CC(C)C(C#N)(CCCN1CCN(CCOc2ccc(C#N)cc2)CC1)c1ccccc1` (stereo unspecified), the IC50 was 13 µM.
With `CC(C)C(C#N)(CCCN1CCN(CCc2ccccc2)CC1)c1ccccc1` (stereo unspecified) the IC50 was 7.7 µM.
Molecule `COc1ccc(OCCN2CCN(CCCC(C#N)(c3ccccc3)C(C)C)CC2)cc1` (stereo unspecified) has an IC50 of 9.6 µM.
In the case of `CC(C)C(C#N)(CCCN1CCN(CCOc2cccc(F)c2)CC1)c1ccccc1` (stereo unspecified), the IC50 is reported as 6.2 µM.
With `CC(C)C(C#N)(CCCN1CCN(CCOc2cccc3ccccc23)CC1)c1ccccc1` (stereo unspecified) the IC50 was 2.5 µM.
`CC(C)C(C#N)(CCCN(C)CCc1ccccc1)c1ccccc1` (stereo unspecified) [EMOPAMIL] showed an IC50 of 28 µM.
